Results taken from ChEMBL document CHEMBL1148511, “Novel 5-azaindole factor VIIa inhibitors” (Bioorg Med Chem Lett, 2006).

Tests used:
[1] = biological target: Thrombin and coagulation factor VII (Homo sapiens) (UniProt P00734+P08709); assay: Selectivity for F7a/TF over F2a; assay type: protein assay
Procedure, shortened: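 FVIIa (7 nM) with soluble tissue factor (11 nM) was run in 1.5 mM EDTA. Thrombin (12.7 nM) was run in 1 mM EDTA with Tosyl-Gly-Pro-Lys-pNA at Km. Hydrolysis was followed at 405 nm, and apparent Ki came from a Morrison equation fit.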

[2] = biological target: Coagulation factor VII/tissue factor (Homo sapiens) (UniProt P08709+P13726); assay: Selectivity for F7a/TF over trypsin; assay type: protein-complex assay
Procedure, shortened: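 Trypsin (10 nM) was tested without CaCl2, using Tosyl-Gly-Pro-Lys-pNA at Km. Readout was kinetic A405, and Ki was fitted with the Morrison tight-binding equation.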

[3] = biological target: Coagulation factor VII and X (Homo sapiens) (UniProt P00742+P08709); assay: Selectivity for F7a/TF over F10a; assay type: protein assay
Procedure, shortened: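 Reactions were started with pNA substrate at Km and read as A405 over time. Ki was fitted with the Morrison tight-binding equation.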

Coagulation factor VII = biological target: T1, Coagulation factor VII (Homo sapiens, UniProt P08709); assay: Binding affinity to F7a/TF complex; assay type: protein-complex assay
T1 sequence (P08709 whole entry): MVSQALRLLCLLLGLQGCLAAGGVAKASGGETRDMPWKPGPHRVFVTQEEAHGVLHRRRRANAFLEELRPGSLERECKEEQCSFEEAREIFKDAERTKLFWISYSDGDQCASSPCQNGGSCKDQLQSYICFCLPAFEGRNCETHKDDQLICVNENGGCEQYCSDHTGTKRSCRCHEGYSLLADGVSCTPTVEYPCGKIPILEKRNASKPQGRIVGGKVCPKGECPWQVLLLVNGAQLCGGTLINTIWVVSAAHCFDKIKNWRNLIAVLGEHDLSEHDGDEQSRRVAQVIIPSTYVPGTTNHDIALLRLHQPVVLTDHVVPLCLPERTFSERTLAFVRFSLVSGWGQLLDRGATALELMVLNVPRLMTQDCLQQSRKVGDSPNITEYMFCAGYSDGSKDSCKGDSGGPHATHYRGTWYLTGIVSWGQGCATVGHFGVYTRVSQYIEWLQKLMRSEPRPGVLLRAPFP

[4] = Binding affinity to trypsin; parameters: species or system Homo sapiens
Coagulation factor X = Coagulation factor X (Homo sapiens, UniProt P00742); assay: Binding affinity to F10a
Prothrombin = Prothrombin (Homo sapiens, UniProt P00734); assay: Binding affinity to F2a

Sequence of Coagulation factor X (P00742 41-179 limits assumed): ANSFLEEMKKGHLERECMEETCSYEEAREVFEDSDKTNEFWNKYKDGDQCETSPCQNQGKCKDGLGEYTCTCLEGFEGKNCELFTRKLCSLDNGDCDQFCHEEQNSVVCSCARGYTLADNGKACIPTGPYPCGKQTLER
Sequence of Coagulation factor X (P00742 235-488 limits assumed): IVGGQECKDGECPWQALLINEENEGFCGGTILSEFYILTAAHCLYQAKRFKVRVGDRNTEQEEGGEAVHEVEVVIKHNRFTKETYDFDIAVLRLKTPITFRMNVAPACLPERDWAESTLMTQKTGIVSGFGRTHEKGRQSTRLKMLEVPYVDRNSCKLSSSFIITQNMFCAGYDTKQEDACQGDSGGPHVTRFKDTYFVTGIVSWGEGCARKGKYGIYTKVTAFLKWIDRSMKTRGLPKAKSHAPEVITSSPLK

Compound | Ratio Ki [1] | Ratio Ki [2] | Ratio Ki [3] | Ki (Coagulation factor VII) [nM] | Ki [4] [nM] | Ki (Coagulation factor X) [nM] | Ki (Prothrombin) [nM]
O=C(Cc1ccccc1)NCc1cccc(-c2cccc(-c3cc4c[nH]ccc-4n3)c2O)c1 | 24 | 26 | 46 | – | – | – | –
COc1ccc(NC(=O)NCc2cccc(-c3cccc(-c4cc5c[nH]ccc-5n4)c3O)c2)c(OC)c1 | 3180 | 5000 | 2640 | 28 | – | – | –
O=C(NCc1cccc(-c2cccc(-c3cc4c[nH]ccc-4n3)c2O)c1)Nc1ccc(C(=O)O)cc1 | 2240 | 1100 | 966 | 58 | – | – | –
O=C(NCc1cccc(-c2cccc(-c3cc4c[nH]ccc-4n3)c2O)c1)Nc1ccccc1Cl | 2630 | 2630 | 2630 | – | – | – | –
O=C(NCc1cccc(-c2cccc(-c3cc4c[nH]ccc-4n3)c2O)c1)Nc1ccc(F)cc1F | 1200 | 1500 | 1700 | 100 | – | – | –
COc1ccc(NC(=O)NCc2cccc(-c3cccc(-c4cc5c[nH]ccc-5n4)c3O)c2)cc1 | 1020 | 1590 | 705 | 88 | – | – | –
O=C(NCc1cccc(-c2cccc(-c3cc4c[nH]ccc-4n3)c2O)c1)Nc1cccs1 | 938 | 538 | 600 | – | – | – | –
O=C(Cc1c(F)cccc1F)NCc1cccc(-c2cccc(-c3cc4c[nH]ccc-4n3)c2O)c1 | 16 | 16 | 10 | 9500 | – | – | –
O=C(NCc1cccc(-c2cccc(-c3cc4c[nH]ccc-4n3)c2O)c1)C(CO)c1ccccc1 (configuration not stated) | 470 | 57 | 136 | 220 | – | – | –
O=C(NCc1cccc(-c2cccc(-c3cc4c[nH]ccc-4n3)c2O)c1)Nc1ccccn1 | 56 | 56 | 67 | 2700 | – | – | –
O=C(NCc1cccc(-c2cccc(-c3cc4c[nH]ccc-4n3)c2O)c1)Nc1c(F)cccc1F | 3940 | 2180 | 2700 | 33 | – | – | –
O=C(NCc1cccc(-c2cccc(-c3cc4c[nH]ccc-4n3)c2O)c1)C(O)c1ccccc1 (configuration not stated) | 68 | 57 | 80 | 850 | – | – | –
CC(=O)c1ccc(NC(=O)NCc2cccc(-c3cccc(-c4cc5c[nH]ccc-5n4)c3O)c2)cc1 | 305 | 495 | 789 | – | – | – | –
O=C(NCc1cccc(-c2cccc(-c3cc4c[nH]ccc-4n3)c2O)c1)N(O)Cc1ccccc1 | 750 | 375 | 653 | 72 | – | – | –
COc1ccccc1NC(=O)NCc1cccc(-c2cccc(-c3cc4c[nH]ccc-4n3)c2O)c1 | 3190 | 3190 | 1720 | 47 | – | – | –
N=C(N)c1ccc2[nH]c(-c3cccc(-c4cc(CNC(N)=O)ccc4O)c3O)nc2c1 | – | – | – | – | 3600 | – | –
O=C(NCc1cccc(-c2cccc(-c3cc4c[nH]ccc-4n3)c2O)c1)Nc1ccc(F)c(F)c1 | 455 | 455 | 455 | 330 | – | – | –

Compound | Ratio Ki [1] | Ratio Ki [2] | Ratio Ki [3] | Ki (Coagulation factor VII) [nM] | Ki [4] [nM] | Ki (Coagulation factor X) [nM] | Ki (Prothrombin) [nM]
COc1cccc(NC(=O)NCc2cccc(-c3cccc(-c4cc5c[nH]ccc-5n4)c3O)c2)c1 | 1500 | 1500 | 1600 | 100 | – | – | –
O=C(NCc1cccc(-c2cccc(-c3cc4c[nH]ccc-4n3)c2O)c1)Nc1ccc(F)cc1 | 1360 | 1360 | 382 | 110 | – | – | –
CCCCCNC(=O)NCc1cccc(-c2cccc(-c3cc4c[nH]ccc-4n3)c2O)c1 | 343 | 181 | 388 | 335 | – | – | –
O=C(NCc1cccc(-c2cccc(-c3cc4c[nH]ccc-4n3)c2O)c1)Nc1ccccc1F | 2460 | 2630 | 1930 | 57 | – | – | –
O=C(NCc1cccc(-c2cccc(-c3cc4c[nH]ccc-4n3)c2O)c1)Nc1cccnc1 | 968 | 935 | 635 | 155 | – | – | –
O=C(NCc1cccc(-c2cccc(-c3cc4c[nH]ccc-4n3)c2O)c1)C(CO)c1cccnc1 (configuration not stated) | 107 | 34 | 149 | 610 | – | – | –
O=C(NCc1cccc(-c2cccc(-c3cc4c[nH]ccc-4n3)c2O)c1)Nc1ccccc1 | 2110 | 2030 | 1010 | 61.5 | – | – | –
O=C(NCc1cccc(-c2cccc(-c3cc4c[nH]ccc-4n3)c2O)c1)Nc1ccsc1 | 769 | 1150 | 623 | – | – | – | –
O=C(NCc1cccc(-c2cccc(-c3cc4c[nH]ccc-4n3)c2O)c1)Nc1cc(F)cc(F)c1 | 181 | 181 | 181 | 830 | – | – | –
O=C(NCCc1cccs1)NCc1cccc(-c2cccc(-c3cc4c[nH]ccc-4n3)c2O)c1 | 169 | 120 | 429 | – | – | – | –
O=C(NCc1cccc(-c2cccc(-c3cc4c[nH]ccc-4n3)c2O)c1)N1CCCC1 | 5 | 9 | 3 | 17000 | – | – | –
CN1CCN(C(=O)NCc2cccc(-c3cccc(-c4cc5c[nH]ccc-5n4)c3O)c2)CC1 | 1 | 1 | 1 | 130000 | – | – | –
O=C(NCc1cccc(-c2cccc(-c3cc4c[nH]ccc-4n3)c2O)c1)Nc1cccc(F)c1 | 1150 | 1150 | 923 | 130 | – | – | –
CC(=O)c1cccc(NC(=O)NCc2cccc(-c3cccc(-c4cc5c[nH]ccc-5n4)c3O)c2)c1 | 2000 | 2170 | 2170 | 60 | – | – | –
O=C(NCCc1ccccc1)NCc1cccc(-c2cccc(-c3cc4c[nH]ccc-4n3)c2O)c1 | 174 | 96 | 417 | 270 | – | – | –
NC(=O)NCc1cccc(-c2cccc(-c3cc4c[nH]ccc-4n3)c2O)c1 | – | – | – | – | 46500 | 125000 | 71500
